Inhibition and metabolised data for 21 molecules are collected here from ChEMBL document CHEMBL1145205, “Synthesis and biological evaluation of 1,2,4-triazinylphenylalkylthiazolecarboxylic acid esters as cytokine-inhibiting antedrugs with strong bronchodilating effects in an animal model of asthma” (J Med Chem, 2005).

In series [1] the test system is PBL. Description: Percent inhibition of interleukin-5 production in human whole blood assay after 10e-6 M treatment. It is filed as functional.
For series [2], the system named is PBL. Description: Percent inhibition of interleukin-5 production in human whole blood assay after 10e-7 M treatment. It is filed as functional.
Series [3] can be described thus: Percent conversion of compound in human liver fraction after 60 min of administration. Format: ADME, tissue-based. The conditions noted are these: read-out: Conversion. Summed up:
(§1)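 Test compound at 10^-6 M incubated at 37 °C in phosphate buffered saline with human liver S9 (10 µg protein/ml) or human lung S9 (50 µg protein/ml); samples taken at 0, 15 and 60 min; parent compound quantified by LC-MS/MS using MRM transition of parent to daughter ion; percent converted after 60 min.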

A short description of series [4]: Percent conversion of compound in human lung S9 fraction after 60 min of administration. Format: ADME. Particulars: read-out: Conversion. Summed up:
as §1

With `CC(C)(c1nc(-c2ccccc2)c(C(=O)OCCc2ccccc2)s1)c1c(Cl)cc(-n2ncc(=O)[nH]c2=O)cc1Cl`, the Inhibition in the series on PBL [1] was 88%; in the series on PBL [2], 62%. Also, the values for the metabolised at 1 h in series [3] and in series [4] were 94% and 24%, respectively.
Taken in the same sequence, the figures for `CC(C)(C)OC(=O)c1sc(C(C)(C)c2c(Cl)cc(-n3ncc(=O)[nH]c3=O)cc2Cl)nc1-c1ccccc1` were 89%, 79%, 7% and 0%.
Taken in the same sequence, the figures for `CC(C)COC(=O)c1sc(C(C)(C)c2c(Cl)cc(-n3ncc(=O)[nH]c3=O)cc2Cl)nc1-c1ccccc1` were 90%, 56%, 80% and 27%.
Taken in the same sequence, the figures for `C#CCOC(=O)c1sc(C(C)(C)c2c(Cl)cc(-n3ncc(=O)[nH]c3=O)cc2Cl)nc1-c1ccccc1` were 90%, 87%, 55% and 20%.
In the case of `CCCCOC(=O)c1sc(C(C)(C)c2c(Cl)cc(-n3ncc(=O)[nH]c3=O)cc2Cl)nc1-c1ccccc1`, the Inhibition in the series on PBL [1] was found to be 88%; in the series on PBL [2], 51%. In addition, the metabolised at 1 h worked out at 86% in series [3] and 18% in series [4].
Turning to `CC(C)(c1nc(-c2ccccc2)c(C(=O)OCC2CC2)s1)c1c(Cl)cc(-n2ncc(=O)[nH]c2=O)cc1Cl`, the Inhibition in the series on PBL [1] was determined as 92%; with PBL [2], 56%. Moreover, the metabolised at 1 h is 87% in series [3] and 27% in series [4].
For `CC(C)=CCOC(=O)c1sc(C(C)(C)c2c(Cl)cc(-n3ncc(=O)[nH]c3=O)cc2Cl)nc1-c1ccccc1` the same measures were 73%, 55%, 65% and 6%.
For `C=CCOC(=O)c1sc(C(C)(C)c2c(Cl)cc(-n3ncc(=O)[nH]c3=O)cc2Cl)nc1-c1ccccc1` the same measures were 96%, 69%, 68% and 23%.
For `CCCCCOC(=O)c1sc(C(C)(C)c2c(Cl)cc(-n3ncc(=O)[nH]c3=O)cc2Cl)nc1-c1ccccc1` the same measures were 91%, 54%, 72% and 32%.
Consider `CCCOC(=O)c1sc(C(C)(C)c2c(Cl)cc(-n3ncc(=O)[nH]c3=O)cc2Cl)nc1-c1ccccc1`, for which the Inhibition is given as 96% in the series on PBL [1] and 69% with PBL [2]. Moreover, the values for the metabolised at 1 h in series [3] and in series [4] were 68% and 23%, respectively.
Taken in the same sequence, the figures for `CC(C)OC(=O)c1sc(C(C)(C)c2c(Cl)cc(-n3ncc(=O)[nH]c3=O)cc2Cl)nc1-c1ccccc1` were 94%, 85%, 10% and 1%.
Taken in the same sequence, the figures for `CC(=O)COC(=O)c1sc(C(C)(C)c2c(Cl)cc(-n3ncc(=O)[nH]c3=O)cc2Cl)nc1-c1ccccc1` were 85%, 57%, 64% and 19%.
As to `CC#CCOC(=O)c1sc(C(C)(C)c2c(Cl)cc(-n3ncc(=O)[nH]c3=O)cc2Cl)nc1-c1ccccc1`, the values for the Inhibition in the series on PBL [1] and in the series with PBL [2] were 100% and 96%, respectively. The metabolised at 1 h in series [3] was 1%; in series [4], 3%.
For `CCOC(=O)c1sc(C(C)(C)c2c(Cl)cc(-n3ncc(=O)[nH]c3=O)cc2Cl)nc1-c1ccccc1` the same measures were 94%, 67%, 29% and 17%.
Taken in the same sequence, the figures for `CC(C)(c1nc(-c2ccccc2)c(C(=O)OCCO)s1)c1c(Cl)cc(-n2ncc(=O)[nH]c2=O)cc1Cl` were 93%, 66%, 1% and 0%.
In the case of `CC(C)(c1nc(-c2ccccc2)c(C(=O)OCC#N)s1)c1c(Cl)cc(-n2ncc(=O)[nH]c2=O)cc1Cl`, the Inhibition with PBL [1] was found to be 91%; with PBL [2], 74%. Also, the metabolised at 1 h in series [3] worked out at 61%; in series [4], 34%.
Taken in the same sequence, the figures for `COC(=O)c1sc(C(C)(C)c2c(Cl)cc(-n3ncc(=O)[nH]c3=O)cc2Cl)nc1-c1ccccc1` were 93%, 84%, 49% and 47%.
Turning to `CC(C)(c1nc(-c2ccccc2)c(C(=O)OCC(F)(F)F)s1)c1c(Cl)cc(-n2ncc(=O)[nH]c2=O)cc1Cl`, the Inhibition in the series on PBL [1] is 92%; with PBL [2], 75%. Also, the metabolised at 1 h is 38% in series [3] and 36% in series [4].
Taken in the same sequence, the figures for `CC(C)(c1nc(-c2ccccc2)c(C(=O)O)s1)c1c(Cl)cc(-n2ncc(=O)[nH]c2=O)cc1Cl` were 0%, 0%, 0% and 0%.
For `CC(C)(c1nc(-c2ccccc2)c(C(=O)OCCOc2ccccc2)s1)c1c(Cl)cc(-n2ncc(=O)[nH]c2=O)cc1Cl` the same measures were 83%, 70%, 73% and 21%.
Taken in the same sequence, the figures for `CC(C)(c1nc(-c2ccccc2)c(C(=O)OCCCO)s1)c1c(Cl)cc(-n2ncc(=O)[nH]c2=O)cc1Cl` were 83%, 58%, 76% and 8%.
